{
  "source": "ChEMBL document CHEMBL5303300",
  "about": "“EUbOPEN Chemogenomics Library - Multiplex” (2023)",
  "test_system": "U2OS",
  "test": "Multiplex assay against U2OS",
  "format": "toxicity, cell-based",
  "conditions": "human, number of replicates 2",
  "outline": "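At seeding, live cells were stained with Hoechst33342, BioTracker Green Microtubule Cytoskeleton Dye, MitoTracker Red and Annexin V Alexa Fluor 680. After compound addition they were imaged on a CQ1 microscope at 37°C and 5% CO2, and CellPathfinder machine-learning gating sorted them into Hoechst high-intensity objects or normal cells, with normal cells further split into healthy, pyknosed or fragmented nuclei and pyknosed cells into mitotic or apoptotic. Tubulin, mitochondrial-mass and membrane-permeability phenotypes are given as per cents of cells with healthy nuclei.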",
  "key": {"[1]": {"conditions": "12 h, 1 µM, compound concentration 1 uM"}, "[2]": {"conditions": "12 h, 10 µM, compound concentration 10 uM"}, "[3]": {"conditions": "24 h, 1 µM, compound concentration 1 uM"}, "[4]": {"conditions": "24 h, 10 µM, compound concentration 10 uM"}, "[5]": {"conditions": "48 h, 1 µM, compound concentration 1 uM"}, "[6]": {"conditions": "48 h, 10 µM, compound concentration 10 uM"}},
  "note": "Values joined by “and” are separate entries in the source; they are usually repeats but may differ in a detail not shown here. Identical values can stand only once.",
  "data": [
    {"smiles": "O=C(NCc1ccc(F)cc1)N1CCN2C(=O)OC(c3ccccc3)(c3ccccc3)C2C1", "note": "(stereo not drawn)", "values": [
      {"measurement": "Population Apoptotic (%)", "setting": "[1]", "value": "80% and 46%"},
      {"measurement": "Population Fragmented Nuclei (%)", "setting": "[1]", "value": "11% and 2%"},
      {"measurement": "Population Healthy Nuclei (%)", "setting": "[1]", "value": "69% and 86%"},
      {"measurement": "Population Hoechst High Intensity Objects (%)", "setting": "[1]", "value": "3% and 0%"},
      {"measurement": "Population Membrane Permeable-Phenotype (%)", "setting": "[1]", "value": "0% and 3%"},
      {"measurement": "Population Mitochondria Different-Phenotype (%)", "setting": "[1]", "value": "0% and 1%"},
      {"measurement": "Population Mitotic Cells (%)", "setting": "[1]", "value": "20% and 53%"},
      {"measurement": "Population Normal (%)", "setting": "[1]", "value": "96% and 100%"},
      {"measurement": "Population Pyknosed Nuclei (%)", "setting": "[1]", "value": "19% and 10%"},
      {"measurement": "Population Tubulin-Different-Phenotype (%)", "setting": "[1]", "value": "61% and 62%"},
      {"measurement": "Population Apoptotic (%)", "setting": "[2]", "value": "62% and 43%"},
      {"measurement": "Population Fragmented Nuclei (%)", "setting": "[2]", "value": "7% and 4%"},
      {"measurement": "Population Healthy Nuclei (%)", "setting": "[2]", "value": "71% and 86%"},
      {"measurement": "Population Hoechst High Intensity Objects (%)", "setting": "[2]", "value": 0, "unit": "%"},
      {"measurement": "Population Membrane Permeable-Phenotype (%)", "setting": "[2]", "value": "22% and 24%"},
      {"measurement": "Population Mitochondria Different-Phenotype (%)", "setting": "[2]", "value": "22% and 17%"},
      {"measurement": "Population Mitotic Cells (%)", "setting": "[2]", "value": "37% and 56%"},
      {"measurement": "Population Normal (%)", "setting": "[2]", "value": "100% and 99%"},
      {"measurement": "Population Pyknosed Nuclei (%)", "setting": "[2]", "value": "21% and 9%"},
      {"measurement": "Population Tubulin-Different-Phenotype (%)", "setting": "[2]", "value": "88% and 60%"},
      {"measurement": "Population Apoptotic (%)", "setting": "[3]", "value": "47% and 81%"},
      {"measurement": "Population Fragmented Nuclei (%)", "setting": "[3]", "value": "2% and 8%"},
      {"measurement": "Population Healthy Nuclei (%)", "setting": "[3]", "value": "88% and 58%"},
      {"measurement": "Population Hoechst High Intensity Objects (%)", "setting": "[3]", "value": "0% and 2%"},
      {"measurement": "Population Membrane Permeable-Phenotype (%)", "setting": "[3]", "value": "2% and 5%"},
      {"measurement": "Population Mitochondria Different-Phenotype (%)", "setting": "[3]", "value": 0, "unit": "%"},
      {"measurement": "Population Mitotic Cells (%)", "setting": "[3]", "value": "52% and 18%"},
      {"measurement": "Population Normal (%)", "setting": "[3]", "value": "100% and 97%"},
      {"measurement": "Population Tubulin-Different-Phenotype (%)", "setting": "[3]", "value": "72% and 45%"},
      {"measurement": "Population Apoptotic (%)", "setting": "[4]", "value": "75% and 72%"},
      {"measurement": "Population Fragmented Nuclei (%)", "setting": "[4]", "value": "2% and 6%"},
      {"measurement": "Population Healthy Nuclei (%)", "setting": "[4]", "value": "64% and 78%"},
      {"measurement": "Population Hoechst High Intensity Objects (%)", "setting": "[4]", "value": 0, "unit": "%"},
      {"measurement": "Population Membrane Permeable-Phenotype (%)", "setting": "[4]", "value": "37% and 16%"},
      {"measurement": "Population Mitochondria Different-Phenotype (%)", "setting": "[4]", "value": "45% and 36%"},
      {"measurement": "Population Mitotic Cells (%)", "setting": "[4]", "value": "25% and 28%"},
      {"measurement": "Population Normal (%)", "setting": "[4]", "value": 100, "unit": "%"},
      {"measurement": "Population Pyknosed Nuclei (%)", "setting": "[4]", "value": "32% and 15%"},
      {"measurement": "Population Tubulin-Different-Phenotype (%)", "setting": "[4]", "value": "83% and 53%"},
      {"measurement": "Population Apoptotic (%)", "setting": "[5]", "value": "37% and 90%"},
      {"measurement": "Population Healthy Nuclei (%)", "setting": "[5]", "value": "90% and 62%"},
      {"measurement": "Population Hoechst High Intensity Objects (%)", "setting": "[5]", "value": "0% and 1%"},
      {"measurement": "Population Membrane Permeable-Phenotype (%)", "setting": "[5]", "value": "1% and 9%"},
      {"measurement": "Population Mitochondria Different-Phenotype (%)", "setting": "[5]", "value": 0, "unit": "%"},
      {"measurement": "Population Normal (%)", "setting": "[5]", "value": "100% and 98%"},
      {"measurement": "Population Pyknosed Nuclei (%)", "setting": "[5]", "value": "6% and 18%"},
      {"measurement": "Population Tubulin-Different-Phenotype (%)", "setting": "[5]", "value": "86% and 48%"},
      {"measurement": "Population Apoptotic (%)", "setting": "[6]", "value": "75% and 73%"},
      {"measurement": "Population Fragmented Nuclei (%)", "setting": "[6]", "value": "7% and 5%"},
      {"measurement": "Population Healthy Nuclei (%)", "setting": "[6]", "value": "57% and 75%"},
      {"measurement": "Population Hoechst High Intensity Objects (%)", "setting": "[6]", "value": 0, "unit": "%"},
      {"measurement": "Population Membrane Permeable-Phenotype (%)", "setting": "[6]", "value": "12% and 20%"},
      {"measurement": "Population Mitochondria Different-Phenotype (%)", "setting": "[6]", "value": "37% and 19%"},
      {"measurement": "Population Mitotic Cells (%)", "setting": "[6]", "value": "25% and 26%"},
      {"measurement": "Population Normal (%)", "setting": "[6]", "value": 100, "unit": "%"},
      {"measurement": "Population Pyknosed Nuclei (%)", "setting": "[6]", "value": "35% and 18%"},
      {"measurement": "Population Tubulin-Different-Phenotype (%)", "setting": "[6]", "value": "68% and 42%"}
    ]},
    {"smiles": "Cn1ncc(NC(=O)c2nc(-c3c(F)cccc3F)sc2N)c1N1CC[C@@H](N)[C@H](F)CC1", "values": [
      {"measurement": "Population Apoptotic (%)", "setting": "[1]", "value": "55% and 77%"},
      {"measurement": "Population Healthy Nuclei (%)", "setting": "[1]", "value": "46% and 79%"},
      {"measurement": "Population Hoechst High Intensity Objects (%)", "setting": "[1]", "value": 0, "unit": "%"},
      {"measurement": "Population Mitochondria Different-Phenotype (%)", "setting": "[1]", "value": 0, "unit": "%"},
      {"measurement": "Population Normal (%)", "setting": "[1]", "value": 100, "unit": "%"},
      {"measurement": "Population Pyknosed Nuclei (%)", "setting": "[1]", "value": 19, "unit": "%"},
      {"measurement": "Population Tubulin-Different-Phenotype (%)", "setting": "[1]", "value": "50% and 77%"},
      {"measurement": "Population Apoptotic (%)", "setting": "[2]", "value": "73% and 69%"},
      {"measurement": "Population Healthy Nuclei (%)", "setting": "[2]", "value": "22% and 53%"},
      {"measurement": "Population Hoechst High Intensity Objects (%)", "setting": "[2]", "value": 0, "unit": "%"},
      {"measurement": "Population Mitochondria Different-Phenotype (%)", "setting": "[2]", "value": "0% and 18%"},
      {"measurement": "Population Normal (%)", "setting": "[2]", "value": "98% and 99%"},
      {"measurement": "Population Pyknosed Nuclei (%)", "setting": "[2]", "value": "44% and 24%"},
      {"measurement": "Population Tubulin-Different-Phenotype (%)", "setting": "[2]", "value": "38% and 39%"},
      {"measurement": "Population Apoptotic (%)", "setting": "[3]", "value": "50% and 89%"},
      {"measurement": "Population Healthy Nuclei (%)", "setting": "[3]", "value": "48% and 85%"},
      {"measurement": "Population Hoechst High Intensity Objects (%)", "setting": "[3]", "value": 0, "unit": "%"},
      {"measurement": "Population Mitochondria Different-Phenotype (%)", "setting": "[3]", "value": 8, "unit": "%"},
      {"measurement": "Population Normal (%)", "setting": "[3]", "value": "100% and 99%"},
      {"measurement": "Population Pyknosed Nuclei (%)", "setting": "[3]", "value": "16% and 7%"},
      {"measurement": "Population Tubulin-Different-Phenotype (%)", "setting": "[3]", "value": "62% and 80%"},
      {"measurement": "Population Apoptotic (%)", "setting": "[4]", "value": "90% and 86%"},
      {"measurement": "Population Mitochondria Different-Phenotype (%)", "setting": "[4]", "value": 33, "unit": "%"},
      {"measurement": "Population Normal (%)", "setting": "[4]", "value": "98% and 100%"},
      {"measurement": "Population Pyknosed Nuclei (%)", "setting": "[4]", "value": "49% and 31%"},
      {"measurement": "Population Tubulin-Different-Phenotype (%)", "setting": "[4]", "value": "33% and 56%"},
      {"measurement": "Total Cell Count", "setting": "[4]", "value": "64 and 190"},
      {"measurement": "Population Apoptotic (%)", "setting": "[5]", "value": "84% and 66%"},
      {"measurement": "Population Healthy Nuclei (%)", "setting": "[5]", "value": "90% and 65%"},
      {"measurement": "Population Hoechst High Intensity Objects (%)", "setting": "[5]", "value": 0, "unit": "%"},
      {"measurement": "Population Mitochondria Different-Phenotype (%)", "setting": "[5]", "value": 7, "unit": "%"},
      {"measurement": "Population Normal (%)", "setting": "[5]", "value": 100, "unit": "%"},
      {"measurement": "Population Pyknosed Nuclei (%)", "setting": "[5]", "value": 5, "unit": "%"},
      {"measurement": "Population Tubulin-Different-Phenotype (%)", "setting": "[5]", "value": "84% and 49%"},
      {"measurement": "Population Apoptotic (%)", "setting": "[6]", "value": "96% and 93%"},
      {"measurement": "Population Healthy Nuclei (%)", "setting": "[6]", "value": "21% and 44%"},
      {"measurement": "Population Hoechst High Intensity Objects (%)", "setting": "[6]", "value": 0, "unit": "%"},
      {"measurement": "Population Mitochondria Different-Phenotype (%)", "setting": "[6]", "value": "25% and 19%"},
      {"measurement": "Population Normal (%)", "setting": "[6]", "value": 100, "unit": "%"},
      {"measurement": "Population Pyknosed Nuclei (%)", "setting": "[6]", "value": "53% and 36%"},
      {"measurement": "Population Tubulin-Different-Phenotype (%)", "setting": "[6]", "value": "41% and 57%"}
    ]}
  ]
}
